The record followed here is the array DNA melting data of Ke et al. (doi:10.1101/2024.01.08.574731).

Data set [1] can be described thus: melting temperature; fluorescence melt of hairpins on a sequencing array, two-state fit, raised by 9.35 °C to match UV melts. As to conditions: sodium 0.088 M. A digest of the protocol: (§1)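 Folding enthalpy and melting temperature come from bootstrapped two-state fits to Cy3 fluorescence of library hairpins carrying annealed Cy3 and quencher oligos on a sequenced MiSeq flow cell. Imaging was done in 50 mM Na-HEPES pH 8.0, 25 mM NaCl, stepping by 2.5 °C up to 60 °C, and signals were normalised to pre-quench Cy3 and to control constructs. Results of four replicates were combined by inverse variance, and fitted temperatures were raised by 9.35 °C to match UV melts.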

A short description of data set [2]: folding enthalpy; higher = less favourable; fluorescence melt of hairpins on a sequencing array, two-state fit. The conditions noted are these: sodium 0.088 M. In outline:
as §1

GTAACCGAAAGGTGATAC ((((((....)))..))): the Tm in data set [1] was found to be 30.7 °C. Moreover, the folding enthalpy in data set [2] is -12.9 kcal/mol.
As for GTAACCGAAAGGTGCTAC ((((((....)))..))), the Tm in data set [1] turned out to be 39.1 °C. In addition, the folding enthalpy in data set [2] was -13.1 kcal/mol.
Consider GTAACCGGAAACGGTTGC (.(((((....))))).), for which, in data set [1], the Tm is 53.1 °C. The folding enthalpy in data set [2] was -31.8 kcal/mol.
For GTAACGCGAAAGCGCTAC (((.(((....))).))), in that order: 51.9 °C and -19.6 kcal/mol.
For GTAACGGAAACGTTAC ((((((....)))))), in that order: 56.3 °C and -40.2 kcal/mol.
For GTAACGGGAAACCGCTAC (((.(((....))).))), the Tm in data set [1] stood at 39.9 °C. In addition, the folding enthalpy in data set [2] was -24.4 kcal/mol.
For the sequence GTAACGGGAAACCGTTGC (.(((((....))))).), in data set [1], the Tm was determined as 52 °C. Besides, the folding enthalpy in data set [2] is -21.2 kcal/mol.
GTAACGTCGAAAGACTAC (((..(((....)))))): the Tm in data set [1] came to 28.7 °C. In addition, the folding enthalpy in data set [2] was -11.2 kcal/mol.
For GTAACTGGAAACAGTTAC (((((((....))))))), in that order: 56.1 °C and -41.6 kcal/mol.
For the sequence GTAAGAACGAAAGTTTAC (((..(((....)))))), the Tm in data set [1] was found to be 24.3 °C. The folding enthalpy in data set [2] is -8.19 kcal/mol.
On to GTAAGAGGAAACTCTCAC ((.((((....)))).)), for which the Tm in data set [1] came to 26.3 °C. In addition, the folding enthalpy in data set [2] was -14.8 kcal/mol.
With GTAAGAGGAAACTCTTAC (((((((....))))))), in data set [1], the Tm is 51 °C. In addition, the folding enthalpy in data set [2] was -42.2 kcal/mol.
Regarding GTAAGCCCGAAAGGGTAC (((..(((....)))))), in data set [1], the Tm amounted to 28.1 °C. The folding enthalpy in data set [2] was -10.6 kcal/mol.
On to GTAAGCCGAAAGGCCTAC (((.(((....))).))), for which, in data set [1], the Tm came to 39.4 °C. Besides, in data set [2], the folding enthalpy is -13.7 kcal/mol.
For GTAAGCGAAAGCTTTTAC ((((((....)))..))), in that order: 29.7 °C and -11.8 kcal/mol.
Turning to GTAAGCGGAAACGCCTAC (((.(((....))).))), the Tm in data set [1] was 35.4 °C. Besides, in data set [2], the folding enthalpy was -15.8 kcal/mol.
On to GTAAGCGGAAACGTTTAC ((((.((....)).)))), for which the Tm in data set [1] amounted to 43 °C. In data set [2], the folding enthalpy was -28.2 kcal/mol.
GTAAGGCGAAAGCCATAC (((.(((....))).))): the Tm in data set [1] worked out at 44.8 °C. In addition, the folding enthalpy in data set [2] is -15.3 kcal/mol.
On the same counts, the results for GTAAGGCGAAAGCCCTAC (((.(((....))).))) are 36 °C and -13.5 kcal/mol.
For GTAAGGGGAAACCTTTAC ((((.((....)).)))), in that order: 33.9 °C and -27.1 kcal/mol.
In the case of GTAAGGGGAAACTCTTAC (((((.(....).))))), in data set [1], the Tm came out at 37.6 °C. Moreover, the folding enthalpy in data set [2] is -34.4 kcal/mol.
For GTAATAGGAAACTATTGC (.(((((....))))).), in that order: 34.2 °C and -18.7 kcal/mol.
Consider GTAATAGGAAACTGTTAC ((((.((....)).)))), for which the Tm in data set [1] is 36.4 °C. Further, the folding enthalpy in data set [2] was -24.9 kcal/mol.
In the case of GTAATCACGAAAGTGTAC (((..(((....)))))), the Tm in data set [1] stood at 29.3 °C. Further, the folding enthalpy in data set [2] is -10.9 kcal/mol.
Turning to GTAATCCCGAAAGGGTAC (((..(((....)))))), in data set [1], the Tm came out at 27.5 °C. In addition, the folding enthalpy in data set [2] was -11.1 kcal/mol.
On to GTAATCGAAAGATTCTAC ((((((....)))..))), for which the Tm in data set [1] came to 28.8 °C. In data set [2], the folding enthalpy was -18.5 kcal/mol.
As for GTAATCGGAAACGATCAC ((.((((....)))).)), in data set [1], the Tm came to 33.9 °C. The folding enthalpy in data set [2] was -25 kcal/mol.
As to GTAATGGAAACATTAC ((((((....)))))), the Tm in data set [1] came to 46.7 °C. The folding enthalpy in data set [2] is -31.7 kcal/mol.
Take GTAATGGGAAACCATCAC ((.((((....)))).)): in data set [1], the Tm is 28.8 °C. Besides, the folding enthalpy in data set [2] was -17.7 kcal/mol.
On to GTAATTGGAAACAATCAC ((.((((....)))).)), for which the Tm in data set [1] was determined as 27.4 °C. The folding enthalpy in data set [2] is -11.6 kcal/mol.
On the same counts, the results for GTACACACGAAAGTGTAC (((..(((....)))))) are 46.5 °C and -16.6 kcal/mol.
As to GTACACGAAAGTGAGTAC ((((((....)))..))), the Tm in data set [1] is 36.5 °C. Besides, the folding enthalpy in data set [2] was -15.6 kcal/mol.
As for GTACACGAAAGTGTATAC ((((((....)))..))), in data set [1], the Tm was 43.6 °C. In data set [2], the folding enthalpy is -12.1 kcal/mol.
With GTACACGAAAGTGTGTAC ((((((....)))..))), the Tm in data set [1] was 46 °C. In addition, in data set [2], the folding enthalpy was -13.8 kcal/mol.
GTACACGGAAACATGTAC (((((.(....).))))): the Tm in data set [1] is 34.2 °C. In data set [2], the folding enthalpy was -28.3 kcal/mol.
Consider GTACAGACGAAAGTCTAC (((..(((....)))))), for which the Tm in data set [1] was determined as 29.8 °C. Further, the folding enthalpy in data set [2] was -11.5 kcal/mol.
As for GTACAGCGAAAGCTATAC (((.(((....))).))), the Tm in data set [1] was 36.9 °C. For the same sequence, the folding enthalpy in data set [2] is -18 kcal/mol.
On the same counts, the results for GTACAGGGAAACCTGTGC (.(((((....))))).) are 49.8 °C and -20.9 kcal/mol.
As for GTACATCCGAAAGGATAC (((..(((....)))))), in data set [1], the Tm came to 29.6 °C. The folding enthalpy in data set [2] was -12.1 kcal/mol.
On to GTACATGCGAAAGCATAC (((..(((....)))))), for which the Tm in data set [1] was 28.7 °C. Also, the folding enthalpy in data set [2] was -8.62 kcal/mol.
GTACATGGAAACATGCAC ((.((((....)))).)): the Tm in data set [1] was 39.2 °C. Further, the folding enthalpy in data set [2] was -22.7 kcal/mol.
As for GTACCACGAAAGTGATAC (((.(((....))).))), the Tm in data set [1] was determined as 43.7 °C. In data set [2], the folding enthalpy was -24.3 kcal/mol.
For GTACCAGGAAACCGGTAC (((((.(....).))))), in that order: 46.9 °C and -35.7 kcal/mol.
Turning to GTACCAGGAAACTAGTAC ((((.((....)).)))), the Tm in data set [1] is 28.7 °C. Besides, the folding enthalpy in data set [2] was -15.3 kcal/mol.
As for GTACCCACGAAAGTGTAC (((..(((....)))))), the Tm in data set [1] turned out to be 26.2 °C. Further, the folding enthalpy in data set [2] was -11.5 kcal/mol.
GTACCCGAAAGGGCTAC ((((((....))).))): the Tm in data set [1] was found to be 40.2 °C. The folding enthalpy in data set [2] is -15.3 kcal/mol.
As for GTACCCGAAAGGGCTTAC ((((((....)))..))), the Tm in data set [1] amounted to 27.1 °C. In addition, the folding enthalpy in data set [2] was -11.2 kcal/mol.
For the sequence GTACCCGAAAGGGGTAC ((((((....))).))), in data set [1], the Tm was 59.2 °C. The folding enthalpy in data set [2] is -27.8 kcal/mol.
In the case of GTACCCGGAAACGGATAC (((.(((....))).))), the Tm in data set [1] turned out to be 42.2 °C. Also, the folding enthalpy in data set [2] was -24.3 kcal/mol.
Turning to GTACCGAAAGGTAC (((((....))))), the Tm in data set [1] stood at 65.9 °C. Also, the folding enthalpy in data set [2] is -27 kcal/mol.
With GTACCGCGAAAGCGATAC (((.(((....))).))), the Tm in data set [1] amounted to 48.5 °C. Further, the folding enthalpy in data set [2] is -23.6 kcal/mol.
On to GTACCGCGAAAGCGCTAC (((.(((....))).))), for which the Tm in data set [1] was found to be 35.9 °C. The folding enthalpy in data set [2] was -12.2 kcal/mol.
On the same counts, the results for GTACCTCGAAAGAGATAC (((.(((....))).))) are 38.7 °C and -28.3 kcal/mol.
GTACCTCGAAAGAGCTAC (((.(((....))).))): in data set [1], the Tm was 30.2 °C. Moreover, in data set [2], the folding enthalpy is -11.1 kcal/mol.
As for GTACCTCGAAAGAGTAC (((.(((....)))))), the Tm in data set [1] turned out to be 42.5 °C. Further, the folding enthalpy in data set [2] was -20.8 kcal/mol.
